Assay type in all cases: functional
The test system of assay [1] is Candida albicans. The assay is described as follows: Antimicrobial activity against Candida albicans SC5314 after 24 hrs by serial dilution method. To be noted: SC5314, 24 h. An outline of the steps: (§1)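 Broth serial dilution MIC in 96-well plates following NCCLS/CLSI methods. Compounds were dissolved in DMSO and serially diluted in growth medium, with incubation at 35 °C. […] C. parapsilosis 22019 served as the quality-control strain in each assay.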

In assay [2] the test system is Candida albicans. Kind of assay: Antimicrobial activity against Candida albicans Y0109 after 24 hrs by serial dilution method. Particulars: Y0109, 24 h. Put shortly:
as §1

For a further assay, the system named is Candida parapsilosis. Kind of assay: Antimicrobial activity against Candida parapsilosis 22019 after 24 hrs by serial dilution method. To be noted: Lodderomyces parapsilosis, 22019, 24 h. An outline of the steps:
as §1

A further assay deals with Cryptococcus neoformans. The assay is described as follows: Antimicrobial activity against Cryptococcus neoformans 32609 after 72 hrs by serial dilution method. To be noted: Cryptococcus neoformans, 32609, 72 h. An outline of the steps: as §1
In a further assay the test system is Nakaseomyces glabratus. The assay is described as follows: Antimicrobial activity against Candida glabrata 537 after 24 hrs by serial dilution method. To be noted: Nakaseomyces glabratus, 537, 24 h. An outline of the steps:
as §1

A further assay has as its system Aspergillus fumigatus. The assay is described as follows: Antimicrobial activity against Aspergillus fumigatus 7544 after 48 hrs by serial dilution method. Particulars: Aspergillus fumigatus, 7544, 48 h. Put shortly: as §1

≈ marks a conversion by molar mass, not a printed value.

What is called MIC is the lowest concentration that inhibits growth of the organism. Regarding `C[C@@H](N1CCn2nc(-c3ccc(C(F)(F)F)cc3)nc2C1)[C@](O)(Cn1cncn1)c1ccc(F)cc1F`, the MIC in the assay on Candida albicans [1] amounted to 0.25 µg/mL (≈ 0.481 µM); in the assay with Candida albicans [2], 0.5 µg/mL (≈ 0.963 µM); against Candida parapsilosis it was 0.5 µg/mL (≈ 0.963 µM); with Cryptococcus neoformans, 1 µg/mL (≈ 1.93 µM); against Nakaseomyces glabratus, 0.125 µg/mL (≈ 0.241 µM); in the assay with Aspergillus fumigatus, 16 µg/mL (≈ 30.8 µM).

For `C[C@@H](N1CCn2nc(-c3ccc(F)cc3F)nc2C1)[C@](O)(Cn1cncn1)c1ccc(F)cc1F`, the MIC against Candida albicans [1] was 0.125 µg/mL (≈ 0.256 µM); in the assay on Candida albicans [2], 0.125 µg/mL (≈ 0.256 µM); against Candida parapsilosis, 0.25 µg/mL (≈ 0.513 µM); with Cryptococcus neoformans, 0.5 µg/mL (≈ 1.03 µM); in the assay on Nakaseomyces glabratus, 0.5 µg/mL (≈ 1.03 µM); against Aspergillus fumigatus, over 64 µg/mL.

Take `CC(C)c1cccc(-c2nc3n(n2)CCN([C@H](C)[C@](O)(Cn2cncn2)c2ccc(F)cc2F)C3)c1`: the MIC against Candida albicans [1] is 0.25 µg/mL (≈ 0.507 µM); in the assay on Candida albicans [2] it was 4 µg/mL (≈ 8.1 µM); against Candida parapsilosis, 4 µg/mL (≈ 8.1 µM); in the assay on Cryptococcus neoformans, 8 µg/mL (≈ 16.2 µM); against Nakaseomyces glabratus, 4 µg/mL (≈ 8.1 µM); with Aspergillus fumigatus, 16 µg/mL (≈ 32.4 µM).

Turning to `Cc1ccc(-c2nc3n(n2)CCN([C@H](C)[C@](O)(Cn2cncn2)c2ccc(F)cc2F)C3)cc1`, the MIC was found to be 0.0625 µg/mL (≈ 0.134 µM) against Candida albicans [1]; 0.125 µg/mL (≈ 0.269 µM) in the assay with Candida albicans [2]; 0.125 µg/mL (≈ 0.269 µM) with Candida parapsilosis; 0.125 µg/mL (≈ 0.269 µM) in the assay on Cryptococcus neoformans; 0.125 µg/mL (≈ 0.269 µM) in the assay on Nakaseomyces glabratus; 32 µg/mL (≈ 68.7 µM) in the assay on Aspergillus fumigatus.

On to `COc1ccc(-c2nc3n(n2)CCN([C@H](C)[C@](O)(Cn2cncn2)c2ccc(F)cc2F)C3)cc1`, for which the minimal inhibitory concentration (MIC) against Candida albicans [1] was 0.0625 µg/mL (≈ 0.13 µM); against Candida albicans [2] it was 0.125 µg/mL (≈ 0.26 µM); with Candida parapsilosis, 0.25 µg/mL (≈ 0.519 µM); against Cryptococcus neoformans, 0.125 µg/mL (≈ 0.26 µM); in the assay on Nakaseomyces glabratus it was 0.125 µg/mL (≈ 0.26 µM); in the assay with Aspergillus fumigatus, 32 µg/mL (≈ 66.5 µM).

Turning to `C[C@@H](N1CCn2nc(-c3cccc(F)c3)nc2C1)[C@](O)(Cn1cncn1)c1ccc(F)cc1F`, the MIC against Candida albicans [1] was found to be 0.125 µg/mL (≈ 0.266 µM); against Candida albicans [2], 0.125 µg/mL (≈ 0.266 µM); against Candida parapsilosis, 0.5 µg/mL (≈ 1.07 µM); against Cryptococcus neoformans, 0.5 µg/mL (≈ 1.07 µM); against Nakaseomyces glabratus it was 0.25 µg/mL (≈ 0.533 µM); against Aspergillus fumigatus, 16 µg/mL (≈ 34.1 µM).

Turning to `C[C@@H](N1CCn2nc(-c3cccc(C#N)c3)nc2C1)[C@](O)(Cn1cncn1)c1ccc(F)cc1F`, the MIC came out at 0.125 µg/mL (≈ 0.262 µM) against Candida albicans [1]; 0.125 µg/mL (≈ 0.262 µM) in the assay with Candida albicans [2]; 0.125 µg/mL (≈ 0.262 µM) in the assay on Candida parapsilosis; 0.5 µg/mL (≈ 1.05 µM) against Cryptococcus neoformans; 0.5 µg/mL (≈ 1.05 µM) with Nakaseomyces glabratus; 16 µg/mL (≈ 33.6 µM) against Aspergillus fumigatus.

On to `COc1cccc(-c2nc3n(n2)CCN([C@H](C)[C@](O)(Cn2cncn2)c2ccc(F)cc2F)C3)c1`, for which the MIC against Candida albicans [1] stood at 0.0625 µg/mL (≈ 0.13 µM); with Candida albicans [2] it was 0.125 µg/mL (≈ 0.26 µM); in the assay with Candida parapsilosis, 0.25 µg/mL (≈ 0.519 µM); with Cryptococcus neoformans, 0.25 µg/mL (≈ 0.519 µM); in the assay on Nakaseomyces glabratus it was 0.125 µg/mL (≈ 0.26 µM); against Aspergillus fumigatus it was 32 µg/mL (≈ 66.5 µM).

In the case of `CC(C)c1ccc(-c2nc3n(n2)CCN([C@H](C)[C@](O)(Cn2cncn2)c2ccc(F)cc2F)C3)cc1`, the MIC in the assay on Candida albicans [1] turned out to be 0.5 µg/mL (≈ 1.01 µM); in the assay on Candida albicans [2], 0.5 µg/mL (≈ 1.01 µM); in the assay on Candida parapsilosis, 1 µg/mL (≈ 2.03 µM); against Cryptococcus neoformans, 2 µg/mL (≈ 4.05 µM); with Nakaseomyces glabratus it was 1 µg/mL (≈ 2.03 µM); in the assay with Aspergillus fumigatus it was 16 µg/mL (≈ 32.4 µM).

Regarding `C[C@@H](N1CCn2nc(-c3cccs3)nc2C1)[C@](O)(Cn1cncn1)c1ccc(F)cc1F`, the MIC with Candida albicans [1] turned out to be 0.125 µg/mL (≈ 0.273 µM); with Candida albicans [2] it was 0.125 µg/mL (≈ 0.273 µM); in the assay on Candida parapsilosis, 0.125 µg/mL (≈ 0.273 µM); against Cryptococcus neoformans, 0.125 µg/mL (≈ 0.273 µM); against Nakaseomyces glabratus it was 0.25 µg/mL (≈ 0.546 µM); in the assay on Aspergillus fumigatus, 8 µg/mL (≈ 17.5 µM).

Take `C[C@@H](N1CCn2nc(-c3ccco3)nc2C1)[C@](O)(Cn1cncn1)c1ccc(F)cc1F`: the MIC was 0.125 µg/mL (≈ 0.283 µM) in the assay on Candida albicans [1]; 0.125 µg/mL (≈ 0.283 µM) with Candida albicans [2]; 0.25 µg/mL (≈ 0.566 µM) in the assay with Candida parapsilosis; 0.25 µg/mL (≈ 0.566 µM) with Cryptococcus neoformans; 0.25 µg/mL (≈ 0.566 µM) against Nakaseomyces glabratus; 16 µg/mL (≈ 36.2 µM) against Aspergillus fumigatus.

Consider `C[C@@H](N1CCn2nc(-c3ccsc3)nc2C1)[C@](O)(Cn1cncn1)c1ccc(F)cc1F`, for which the MIC in the assay with Candida albicans [1] turned out to be 0.125 µg/mL (≈ 0.273 µM); with Candida albicans [2] it was 0.125 µg/mL (≈ 0.273 µM); in the assay with Candida parapsilosis, 0.125 µg/mL (≈ 0.273 µM); against Cryptococcus neoformans, 0.125 µg/mL (≈ 0.273 µM); with Nakaseomyces glabratus, 0.125 µg/mL (≈ 0.273 µM); against Aspergillus fumigatus it was 16 µg/mL (≈ 35 µM).

In the case of `C[C@@H](N1CCn2nc(Br)nc2C1)[C@](O)(Cn1cncn1)c1ccc(F)cc1F`, the MIC amounted to 0.125 µg/mL (≈ 0.275 µM) against Candida albicans [1]; 0.125 µg/mL (≈ 0.275 µM) in the assay with Candida albicans [2]; 0.25 µg/mL (≈ 0.55 µM) in the assay with Candida parapsilosis; 0.25 µg/mL (≈ 0.55 µM) against Cryptococcus neoformans; 0.5 µg/mL (≈ 1.1 µM) against Nakaseomyces glabratus; 16 µg/mL (≈ 35.2 µM) in the assay with Aspergillus fumigatus.

`C[C@@H](N1CCn2nc(-c3ccncc3)nc2C1)[C@](O)(Cn1cncn1)c1ccc(F)cc1F`: the MIC was 0.0625 µg/mL (≈ 0.138 µM) in the assay with Candida albicans [1]; 0.0625 µg/mL (≈ 0.138 µM) in the assay with Candida albicans [2]; 0.0312 µg/mL (≈ 0.0691 µM) in the assay with Candida parapsilosis; 0.125 µg/mL (≈ 0.276 µM) with Cryptococcus neoformans; 0.125 µg/mL (≈ 0.276 µM) against Nakaseomyces glabratus; 16 µg/mL (≈ 35.4 µM) against Aspergillus fumigatus.

Consider `C[C@@H](N1CCn2nc(-c3cncnc3)nc2C1)[C@](O)(Cn1cncn1)c1ccc(F)cc1F`, for which the MIC in the assay on Candida albicans [1] was 0.0312 µg/mL (≈ 0.0689 µM); with Candida albicans [2], 0.125 µg/mL (≈ 0.276 µM); against Candida parapsilosis, 0.0625 µg/mL (≈ 0.138 µM); in the assay with Cryptococcus neoformans, 0.0625 µg/mL (≈ 0.138 µM); with Nakaseomyces glabratus it was 0.0625 µg/mL (≈ 0.138 µM); against Aspergillus fumigatus it was 32 µg/mL (≈ 70.6 µM).

Source of the values: ChEMBL document CHEMBL3259614, “Design, synthesis, and structure-activity relationship studies of novel fused heterocycles-linked triazoles with good activity and water solubility” (J Med Chem, 2014).
